In ChEMBL document CHEMBL1124310, “Antiinflammatory 2,6-di-tert-butyl-4-(2-arylethenyl)phenols” (J Med Chem, 1989):

How the values were obtained:
[1] = molecular target: T1, Polyunsaturated fatty acid 5-lipoxygenase (Homo sapiens) (UniProt P09917); test: Inhibitory activity against lipoxygenase (LO) at 10 uM concentration
T1 sequence (whole entry): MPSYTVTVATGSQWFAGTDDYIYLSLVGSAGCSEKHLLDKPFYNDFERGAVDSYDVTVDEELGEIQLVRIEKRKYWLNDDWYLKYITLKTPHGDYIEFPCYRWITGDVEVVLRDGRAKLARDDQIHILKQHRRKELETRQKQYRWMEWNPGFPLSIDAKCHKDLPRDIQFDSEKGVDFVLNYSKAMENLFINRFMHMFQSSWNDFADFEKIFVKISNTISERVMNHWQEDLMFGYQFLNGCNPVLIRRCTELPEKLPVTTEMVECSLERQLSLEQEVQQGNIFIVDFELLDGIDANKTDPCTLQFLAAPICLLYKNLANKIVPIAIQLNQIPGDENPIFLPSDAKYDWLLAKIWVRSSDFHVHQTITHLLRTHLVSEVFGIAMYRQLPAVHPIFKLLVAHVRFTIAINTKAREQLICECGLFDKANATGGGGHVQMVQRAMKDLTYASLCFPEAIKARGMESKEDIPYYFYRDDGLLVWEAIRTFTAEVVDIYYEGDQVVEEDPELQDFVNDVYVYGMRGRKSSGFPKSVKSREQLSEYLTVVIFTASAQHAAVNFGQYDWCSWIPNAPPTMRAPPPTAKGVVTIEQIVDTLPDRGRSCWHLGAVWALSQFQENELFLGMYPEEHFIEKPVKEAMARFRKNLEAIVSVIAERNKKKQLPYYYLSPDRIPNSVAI
Method in brief: (§1)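 Human peripheral blood leukocytes (5 × 10^6/0.5 mL) in pH 7.2 phosphate buffer with 0.6 mM Ca2+ and 1.0 mM Mg2+ incubated with compound for 15 min at 37 °C with shaking. 5-HETE band area measured as % of total radioactivity. Inhibition = (1 − cmd/cntl) × 100; single determination in duplicate; ANOVA, p<0.05.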

Rattus norvegicus [2] = test: Inhibitory activity against developing adjuvant-induced arthritis (Dev AA) in rat at 50 mg/kg concentration; type: functional
[3] = molecular target: T1, Polyunsaturated fatty acid 5-lipoxygenase (Homo sapiens); test: Inhibitory activity against lipoxygenase (LO) at 1 uM concentration; method in brief: as §1
Rattus norvegicus [4] = test: Inhibitory activity against developing adjuvant-induced arthritis (Dev AA) in rat at 25 mg/kg concentration; type: functional
[5] = molecular target: T1, Polyunsaturated fatty acid 5-lipoxygenase (Homo sapiens); test: Inhibitory activity against 5-lipoxygenase at 1 uM concentration; method in brief: as §1
Cyclooxygenase [6] = molecular target: T2, Cyclooxygenase (Homo sapiens, UniProt P35354+P23219); test: Inhibitory activity against Prostaglandin G/H synthase at 1 uM concentration; type: protein assay
Method in brief: (§2)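 Human platelets (10^7/0.5 mL) in Ca2+-free pH 7 phosphate buffer incubated with compound for 15 min at 37 °C with shaking. Prostaglandin-thromboxane band areas measured as % of total radioactivity. Inhibition = (1 − cmd/cntl) × 100; single determination run in duplicate; ANOVA, p<0.05.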

Cyclooxygenase [7] = molecular target: T2, Cyclooxygenase; test: Inhibitory activity against Prostaglandin G/H synthase at 10 uM concentration; type: protein assay; method in brief: as §2
Rattus norvegicus [8] = test: Inhibitory activity against developing adjuvant-induced arthritis (Dev AA) in rat at 5 mg/kg concentration; type: functional
[9] = molecular target: T1, Polyunsaturated fatty acid 5-lipoxygenase (Homo sapiens); test: Inhibitory activity against 5-lipoxygenase at 10 uM concentration; method in brief: as §1
[10] = molecular target: T1, Polyunsaturated fatty acid 5-lipoxygenase (Homo sapiens); test: Inhibitory activity against lipoxygenase (LO) at 1 uM concentration; % inhibition not statistically different from control; method in brief: as §1
Cyclooxygenase [11] = molecular target: T2, Cyclooxygenase; test: Inhibitory activity against Prostaglandin G/H synthase from human platelets was determined
Rattus norvegicus [12] = test: Inhibitory activity against developing adjuvant-induced arthritis (Dev AA) in rat at 5 mg/kg concentration; decrease in paw volume statistically significant compared to control.; type: functional
Rattus norvegicus [13] = organism: Rattus norvegicus; test: Effective dose of compound to inhibit established adjuvant arthritis (EstAA) in rat; type: functional
Method in brief: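 Arthritis induced in male Lewis rats with Mycobacterium butyricum adjuvant in the right hind footpad. Rats with arthritis established by day 14 after injection were selected, then dosed orally for 14 days. Noninjected paw volume measured by mercury displacement. % inhibition versus untreated arthritic controls.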

Rattus norvegicus [14] = organism: Rattus norvegicus; test: Effective dose of compound to inhibit adjuvant-induced arthritis (Dev AA) in rat; type: functional
Rattus norvegicus [15] = test: Effective dose of compound to inhibit carrageenan induced paw edema in rat was determined; type: functional
Method in brief: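 Male CD rats (150 ± 10 g), 10 per group. Compound or vehicle (1% acacia in water) given orally 1 h before subplantar injection of 0.1 mL 1% carrageenan in saline into the right hind paw. Paw volume measured by mercury displacement before dosing and 3 h after carrageenan; the difference is the edema volume.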

Rattus norvegicus [16] = organism: Rattus norvegicus; test: Dose of compound to produce a 50% ulcerogenic response in rats was determined; type: functional
Method in brief: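 Ulcerogenic dose: value taken as the dose giving 50% response on a graded scale, 0% = no ulcers or redness in stomach or intestines, 100% = major lesions in both stomach and intestines. Method follows a cited procedure.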

Rattus norvegicus [17] = organism: Rattus norvegicus; test: Effective dose of compound to inhibit acetic acid induced writhing in rat was determined; type: functional

Compound	inhibition [1] [%]	inhibition in vivo at 50 mg/kg (Rattus norvegicus [2]) [%]	inhibition [3] [%]	inhibition [5] [%]	inhibition (Cyclooxygenase [6]) [%]	inhibition (Cyclooxygenase [7]) [%]	inhibition [9] [%]	further results
CC(C)(C)c1cc(/C=C/c2ccncc2)cc(C(C)(C)C)c1O	6	0						
CC(C)(C)c1cc(/C=C/c2cccnc2)ccc1O	81		29					inhibition in vivo at 25 mg/kg (Rattus norvegicus [4]): 3%
Cc1cc(/C=C/c2cccnc2)cc(C(C)(C)C)c1O	85		75					inhibition in vivo at 25 mg/kg (Rattus norvegicus [4]): 22%
CC(C)c1cc(/C=C/c2cccnc2)cc(C(C)C)c1O	87		73					inhibition in vivo at 25 mg/kg (Rattus norvegicus [4]): 17%
CCC(C)(C)c1cc(/C=C/c2cccs2)cc(C(C)(C)CC)c1O			10					inhibition in vivo at 25 mg/kg (Rattus norvegicus [4]): 40%
CC(C)(C)c1cc(/C=C/c2ccccc2C(=O)O)cc(C(C)(C)C)c1O				10	21	53		
CC(C)(C)c1cc(/C=C/c2cccc(C(F)(F)F)c2)cc(C(C)(C)C)c1O	22	0		19	9	18		
CC(C)(C)c1cc(/C=C2\CCOC2=O)cc(C(C)(C)C)c1O				34			67	inhibition in vivo at 5 mg/kg (Rattus norvegicus [8]): 39%; inhibition in vivo at 25 mg/kg (Rattus norvegicus [4]): 63%
CC(C)(C)c1cc(C/C=C/c2cccs2)cc(C(C)(C)C)c1O	49							inhibition [10]: 7%
CC(C)(C)c1cc(/C=C/c2ccc(Cl)s2)cc(C(C)(C)C)c1O	28	45	19					
COc1ccc(/C=C/c2cc(C(C)(C)C)c(O)c(C(C)(C)C)c2)cc1	12	0	18					
CC(C)(C)c1cc(/C=C/c2ccc(F)cc2)cc(C(C)(C)C)c1O		58		23	52	70	46	
CC(C)(C)c1cc(C(=O)/C=C/c2ccsc2)cc(C(C)(C)C)c1O		13		16	73	83	69	
COc1ccc(/C=C/c2cc(C(C)(C)C)c(O)c(C(C)(C)C)c2)cc1OC	20	26	12					
CC(C)(C)c1cc(/C=C/c2ccc[n+]([O-])c2)cc(C(C)(C)C)c1O				21	24	73	59	inhibition in vivo at 25 mg/kg (Rattus norvegicus [4]): 26%
CC(C)(C)c1cc(/C=C/c2ccc(Cl)c(Cl)c2)cc(C(C)(C)C)c1O		10		18	-16	-5	3	

Compound	inhibition [1] [%]	inhibition in vivo at 50 mg/kg (Rattus norvegicus [2]) [%]	inhibition [3] [%]	inhibition [5] [%]	inhibition (Cyclooxygenase [6]) [%]	inhibition (Cyclooxygenase [7]) [%]	inhibition [9] [%]	further results
CC(C)(C)c1cc(/C=C/C(=O)c2cccs2)cc(C(C)(C)C)c1O		8		39	44	75	84	
CC(C)(C)c1cc(C(=O)/C=C/c2cccs2)cc(C(C)(C)C)c1O	59	0		10	72	83		
CC(C)(C)c1cc(C(=O)c2cccs2)cc(C(C)(C)C)c1O [PRIFELONE]	82		17					inhibition in vivo at 5 mg/kg (Rattus norvegicus [8]): 24%; inhibition in vivo at 25 mg/kg (Rattus norvegicus [4]): 96%
Cc1ccc(/C=C/c2cc(C(C)(C)C)c(O)c(C(C)(C)C)c2)cc1		97		6	12	52	27	inhibition in vivo at 5 mg/kg (Rattus norvegicus [8]): 55%
CC(C)(C)c1cc(/C=C/c2ccsc2)cc(C(C)(C)C)c1O	81	62	9					inhibition in vivo at 5 mg/kg (Rattus norvegicus [8]): 31%
CCC(C)(C)c1cc(/C=C/c2cccnc2)cc(C(C)(C)CC)c1O			27					inhibition in vivo at 25 mg/kg (Rattus norvegicus [4]): 50%
CC(C)(C)c1cc(/C=C/c2ccccc2)cc(C(C)(C)C)c1O		42		12	34	79	14	
Oc1ccc(/C=C/c2cccnc2)cc1					28	5	41	
CC(C)(C)c1cc(CCc2cccnc2)cc(C(C)(C)C)c1O	63		13					inhibition in vivo at 25 mg/kg (Rattus norvegicus [4]): 3%
CC(C)(C)c1cc(/C=C/c2cccs2)cc(C(C)(C)C)c1O	88	77	25					IC50 (Cyclooxygenase [11]): 63 nM; inhibition in vivo at 5 mg/kg (Rattus norvegicus [12]): 57%
CC(C)(C)c1cc(/C=C/c2ccc(Cl)cc2)cc(C(C)(C)C)c1O		42		6	31	66	16	
CC(C)(C)c1cc(/C=C/c2ccccn2)cc(C(C)(C)C)c1O	88	74	34					inhibition in vivo at 5 mg/kg (Rattus norvegicus [8]): 36%
CCOC(=O)/C(=C\c1cc(C(C)(C)C)c(O)c(C(C)(C)C)c1)c1cccnc1		24		23	54	78	83	
CC(C)(C)c1cc(/C=C/C(=O)c2ccsc2)cc(C(C)(C)C)c1O	91	0		53	56	80		
CC(C)(C)c1cc(/C=C/c2cccnc2)cc(C(C)(C)C)c1O	84	82	26					ED50 (Rattus norvegicus [13]): 4 mg/kg; ED50 (Rattus norvegicus [14]): 2.1 mg/kg; ED50 (Rattus norvegicus [15]): 16.5 mg/kg; UD50 (Rattus norvegicus [16]): 202 mg/kg; ED50 (Rattus norvegicus [17]): 3.9 mg/kg; inhibition in vivo at 5 mg/kg (Rattus norvegicus [12]): 56%
CC(C)c1cc(/C=C/c2cccs2)cc(C(C)C)c1O			82					
